Data: ChEMBL document CHEMBL3861959, “Synthesis and antiproliferative evaluation of novel 2-(4H-1,2,4-triazole-3-ylthio)acetamide derivatives as inducers of apoptosis in cancer cells” (Eur J Med Chem, 2016)
pIC50: −log10 of the molar value. ≈ marks a conversion by molar mass, not a printed value.

Assays:
[1] = system: Human immunodeficiency virus 1; experiment: Antiviral activity against HIV1 3B infected in human MT4 cells assessed as protection against virus-induced cytopathic effect after 5 days MTT assay; type: functional, cell-based; conditions: Human immunodeficiency virus 1, 3B, MT4, 120 h
Outline: (§1)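 HIV-1 strain IIIB and HIV-2 strain ROD in MT-4 cells, MTT-based. Test compounds in serial five-fold dilutions, in triplicate wells run alongside mock-infected cells, with untreated infected and mock controls. MT-4 cells resuspended at 6 × 10^5 cells/mL. Absorbance read at 540 and 690 nm, median OD of three wells. EC50 is the 50% effective concentration.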

[2] = Antiviral activity against HIV2 ROD infected in human MT4 cells assessed as protection against virus-induced cytopathic effect after 5 days MTT assay; type: functional, cell-based, Human immunodeficiency virus type 2 (ISOLATE ROD); conditions: Human immunodeficiency virus 2, MT4, 120 h; outline: as §1
[3] = Cytotoxicity against human MT4 cells assessed as decrease in cell viability after 5 days by MTT assay; type: toxicity, cell-based
Outline: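 MT-4 cells in mock-infected wells of the anti-HIV MTT setup. Compounds in serial five-fold dilutions in triplicate, cells at 6 × 10^5 cells/mL. Absorbance at 540 and 690 nm, median OD of three wells. CC50 is the concentration that lowers OD540 of the mock-infected control by 50%.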

[4] = Selectivity index, ratio of CC50 for human MT4 cells to EC50 for HIV1 3B; type: toxicity, cell-based; conditions: read-out: Ratio CC50/EC50
Outline: (§2)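 HIV-1 IIIB and HIV-2 ROD tested in MT-4 cells by MTT. Serial fivefold dilutions of compound added to triplicate mock- and virus-infected wells. MT-4 cells at 6 × 10^5 cells/mL. Absorbance read at 540/690 nm; median OD of three wells used. CC50 is the concentration reducing mock-infected OD540 by 50%. […]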

[5] = Selectivity index, ratio of CC50 for human MT4 cells to EC50 for HIV2 ROD; type: toxicity, cell-based; conditions: read-out: Ratio CC50/EC50; outline: as §2
[6] = Cytotoxicity against human K562 cells assessed as decrease in cell proliferation after 72 hrs by XTT assay; conditions: K562, 72 h

## Cc1ccc(C(C)C)c(OCc2nnc(SCC(=O)Nc3ccc(Br)cc3)n2Cc2ccccc2)c1
[1]
  EC50: > 66.7 mg/L
[2]
  EC50: > 66.7 mg/L
[3]
  CC50 at 120 h: 66.7 mg/L (≈ 118 µM)
[4]
  selectivity ratio: < 1
[5]
  selectivity ratio: < 1

## CCOC(=O)c1ccc(NC(=O)CSc2nnc(COc3ccc4ccccc4c3)n2Cc2ccccc2)cc1
[1]
  EC50: > 90.7 mg/L
[2]
  EC50: > 90.7 mg/L
[3]
  CC50 at 120 h: ≥ 90.7 mg/L
[4]
  selectivity ratio: ≤ 1
[5]
  selectivity ratio: ≤ 1

## CC(=O)Nc1ccc(OCc2nnc(SCC(=O)Nc3ccc(Cl)cc3)n2Cc2ccccc2)cc1
[1]
  EC50: > 14 mg/L
[2]
  EC50: > 14 mg/L
[3]
  CC50 at 120 h: 14 mg/L (≈ 26.8 µM)
[4]
  selectivity ratio: < 1
[5]
  selectivity ratio: < 1

## Cc1ccc(C(C)C)c(OCc2nnc(SCC(=O)Nc3ccc([N+](=O)[O-])cc3)n2Cc2ccccc2)c1
[1]
  EC50: > 11.2 mg/L
[2]
  EC50: > 11.2 mg/L
[3]
  CC50 at 120 h: 11.2 mg/L (≈ 21 µM)
[4]
  selectivity ratio: < 1
[5]
  selectivity ratio: < 1

## O=C(COc1ccc2ccccc2c1)NNC(=S)NCc1ccccc1
[1]
  EC50: > 61.4 mg/L
[2]
  EC50: > 61.4 mg/L
[3]
  CC50 at 120 h: ≥ 61.4 mg/L
[4]
  selectivity ratio: ≤ 1
[5]
  selectivity ratio: ≤ 1

## O=C(CSc1nnc(COc2ccc3ccccc3c2)n1Cc1ccccc1)Nc1ccc(Br)cc1
[1]
  EC50: > 58 mg/L
[2]
  EC50: > 58 mg/L
[3]
  CC50 at 120 h: 58 mg/L (≈ 104 µM)
[4]
  selectivity ratio: < 1
[5]
  selectivity ratio: < 1

## CC(=O)Nc1ccc(OCC(=O)NNC(=S)NCc2ccccc2)cc1
[1]
  EC50: > 83.5 mg/L
[2]
  EC50: > 83.5 mg/L
[3]
  CC50 at 120 h: 83.5 mg/L (≈ 224 µM)
[4]
  selectivity ratio: < 1
[5]
  selectivity ratio: < 1

## S=c1[nH]nc(COc2ccc3ccccc3c2)n1Cc1ccccc1
[1]
  EC50: > 85.8 mg/L
[2]
  EC50: > 85.8 mg/L
[3]
  CC50 at 120 h: ≥ 85.8 mg/L
[4]
  selectivity ratio: ≤ 1
[5]
  selectivity ratio: ≤ 1

## Cc1ccc(C(C)C)c(OCc2n[nH]c(=S)n2Cc2ccccc2)c1
[1]
  EC50: > 13.1 mg/L
[2]
  EC50: > 13.1 mg/L
[3]
  CC50 at 120 h: 13.1 mg/L (≈ 37 µM)
[4]
  selectivity ratio: < 1
[5]
  selectivity ratio: < 1

## O=C(CSc1nnc(COc2ccc3ccccc3c2)n1Cc1ccccc1)Nc1ccc(Cl)cc1
[1]
  EC50: > 4.93 mg/L
[2]
  EC50: > 4.93 mg/L
[3]
  CC50 at 120 h: ≥ 4.93 mg/L
[4]
  selectivity ratio: ≤ 1
[5]
  selectivity ratio: ≤ 1

## Cc1ccnc2c1NC(=O)c1cccnc1N2C1CC1 [NEVIRAPINE]
[2]
  EC50: > 4 mg/L
[3]
  CC50 at 120 h: > 4 mg/L
[4]
  selectivity ratio: > 80
[5]
  selectivity ratio: < 1

## CC(=O)Nc1ccc(OCc2nnc(SCC(=O)Nc3ccc([N+](=O)[O-])cc3)n2Cc2ccccc2)cc1
[1]
  EC50: > 105 mg/L
[2]
  EC50: > 105 mg/L
[3]
  CC50 at 120 h: 105 mg/L (≈ 197 µM)
[4]
  selectivity ratio: < 1
[5]
  selectivity ratio: < 1

## Nc1ccn([C@H]2CC[C@@H](CO)O2)c(=O)n1 [ZALCITABINE]
[2]
  EC50: 0.19 mg/L (≈ 0.9 µM)
[3]
  CC50 at 120 h: > 20 mg/L
[4]
  selectivity ratio: > 127
[5]
  selectivity ratio: > 108

## CCOC(=O)c1ccc(NC(=O)CSc2nnc(COc3ccc(NC(C)=O)cc3)n2Cc2ccccc2)cc1
[1]
  EC50: > 91.1 mg/L
[2]
  EC50: > 91.1 mg/L
[3]
  CC50 at 120 h: 91.1 mg/L (≈ 163 µM)
[4]
  selectivity ratio: < 1
[5]
  selectivity ratio: < 1

## Cc1cn([C@H]2C[C@H](N=[N+]=[N-])[C@@H](CO)O2)c(=O)[nH]c1=O [ZIDOVUDINE]
[1]
  EC50: 0.0022 mg/L (≈ 0.00823 µM)
[2]
  EC50: 0.00094 mg/L (≈ 0.00352 µM)
[3]
  CC50 at 120 h: > 25 mg/L
[4]
  selectivity ratio: > 11600
[5]
  selectivity ratio: > 26700

## NS(=O)(=O)c1ccc(NC(=O)CSc2nnc(COc3ccc4ccccc4c3)n2Cc2ccccc2)cc1
[1]
  EC50: > 94.4 mg/L
[2]
  EC50: > 94.4 mg/L
[3]
  CC50 at 120 h: 94.5 mg/L (≈ 169 µM)
[4]
  selectivity ratio: < 1
[5]
  selectivity ratio: < 1

## O=C(CSc1nnc(COc2ccc3ccccc3c2)n1Cc1ccccc1)Nc1ccc([N+](=O)[O-])cc1
[1]
  EC50: > 116 mg/L
[2]
  EC50: > 116 mg/L
[3]
  CC50 at 120 h: ≥ 116 mg/L
[4]
  selectivity ratio: ≤ 1
[5]
  selectivity ratio: ≤ 1

## CC(=O)Nc1ccc(OCc2n[nH]c(=S)n2Cc2ccccc2)cc1
[1]
  EC50: > 79 mg/L
[2]
  EC50: > 79 mg/L
[3]
  CC50 at 120 h: 79 mg/L (≈ 223 µM)
[4]
  selectivity ratio: < 1
[5]
  selectivity ratio: < 1

## Cc1ccc(NC(=O)c2ccc(CN3CCN(C)CC3)cc2)cc1Nc1nccc(-c2cccnc2)n1 [IMATINIB]
[6]
  pIC50: 6.51

## CCOC(=O)c1ccc(NC(=O)CSc2nnc(COc3cc(C)ccc3C(C)C)n2Cc2ccccc2)cc1
[1]
  EC50: > 19.8 mg/L
[2]
  EC50: > 19.8 mg/L
[3]
  CC50 at 120 h: 19.8 mg/L (≈ 35.5 µM)
[4]
  selectivity ratio: < 1
[5]
  selectivity ratio: < 1

## O=c1[nH]cnc2c1ncn2[C@H]1CC[C@@H](CO)O1 [DIDANOSINE]
[1]
  EC50: 2.09 mg/L (≈ 8.85 µM)
[2]
  EC50: 3.78 mg/L (≈ 16 µM)
[3]
  CC50 at 120 h: > 50 mg/L
[4]
  selectivity ratio: > 24
[5]
  selectivity ratio: > 13

## Cc1ccc(C(C)C)c(OCC(=O)NNC(=S)NCc2ccccc2)c1
[1]
  EC50: > 12.6 mg/L
[2]
  EC50: > 12.6 mg/L
[3]
  CC50 at 120 h: 12.6 mg/L (≈ 34 µM)
[4]
  selectivity ratio: < 1
[5]
  selectivity ratio: < 1

## CC(=O)Nc1ccc(OCc2nnc(SCC(=O)Nc3ccc(S(N)(=O)=O)cc3)n2Cc2ccccc2)cc1
[1]
  EC50: > 125 mg/L
[2]
  EC50: > 125 mg/L
[3]
  CC50 at 120 h: > 125 mg/L
[4]
  selectivity ratio: 1
[5]
  selectivity ratio: 1
